Assay outcomes: PubChem, The Scripps Research Institute Molecular Screening Center
Most compounds without a hit are left out; they make up all but 2.3% or so of the library.
DDE Tn6 FP inh: DD(E)-Tn6 binding inhibition, primary FP screen; P02675; Fibrin DD(E) TRITC-Tn6 fluorescence polarization displacement; inhibition, % at 8.3 µM; 0.21% of 370,000 active;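 active = inhibition above a per-campaign cutoff: mean of compounds within control limits plus 3 SD, cut at about 15% in these data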;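 note: 0% = median of all compound wells on the plate and 100% = blocking peptide control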
PLCb3 inh: inhibitors of human phospholipase C beta3. Q01970. Purified PLC-beta3, fluorogenic substrate, fluorescence. inhibition, % at 12.2 µM. 0.18% of 370,000 active; in the data active = inhibition above about 11%;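 note: 0% = median of compound wells on plate and 100% = full blocker control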
DDE Tn7 FP inh: disrupts Tn7 cyclic peptide binding to fibrin D-Dimer-E complex. P02675. FP displacement of FITC-Tn7 peptide from fibrin DD(E); 0% = median of compound wells per plate. inhibition, % at 8.3 µM. 0.13% of 370,000 active;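 active = inhibition above the mean of compounds falling within the control limits plus 3 SD of them, cut at about 14% in these data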;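 note: 0% = plate median of compound wells and 100% = 10 µM Aha-Tn7 peptide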
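Test system – human fibrin DD(E) · Times – 10 min preincubation, 3 h with tracer, room temperature · Detection – fluorescence polarization of the labelled Tn7 tracer · Measure – percent inhibition normalized to high-control wells · Benchmarks – high control wells with 10 µM unlabelled Aha-Tn7 peptide (full inhibition) · Repeats – singlicate testing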
ADAM10 inh: inhibitors of human ADAM10; 0.62% of 370,000 active; recombinant ADAM10, EDANS/DABCYL FRET peptide cleavage, 3 h; inhibition, % at 7 µM; O14672;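 active = inhibition above a per-campaign cutoff equal to the mean of compounds falling between control-based bounds plus 3 SD, cut at about 20% in these data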;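 note: 0% = DMSO wells while the 100% control is not disclosed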
PLCg1 inh: blocks human PLC-gamma1 enzyme activity | P19174 | purified PLC-gamma1, fluorogenic substrate, fluorescence | inhibition, % at 12.2 µM | 0.84% of 370,000 active | AID 720700; in the data active = inhibition above about 9.5%
ADAM17 inh: ADAM17 inhibition, QFRET primary screen | inhibition, % at 6.95 µM | recombinant ADAM17, EDANS/DABCYL FRET peptide cleavage | 0.83% of 370,000 active | P78536 | AID 720648;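 active = inhibition above the mean of compounds lying between control limits plus 3 SD, set per campaign, cut at about 8.5% in these data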;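 note: 0% = DMSO-only wells as the low control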
Target sequence (P78536 215-824 limits assumed): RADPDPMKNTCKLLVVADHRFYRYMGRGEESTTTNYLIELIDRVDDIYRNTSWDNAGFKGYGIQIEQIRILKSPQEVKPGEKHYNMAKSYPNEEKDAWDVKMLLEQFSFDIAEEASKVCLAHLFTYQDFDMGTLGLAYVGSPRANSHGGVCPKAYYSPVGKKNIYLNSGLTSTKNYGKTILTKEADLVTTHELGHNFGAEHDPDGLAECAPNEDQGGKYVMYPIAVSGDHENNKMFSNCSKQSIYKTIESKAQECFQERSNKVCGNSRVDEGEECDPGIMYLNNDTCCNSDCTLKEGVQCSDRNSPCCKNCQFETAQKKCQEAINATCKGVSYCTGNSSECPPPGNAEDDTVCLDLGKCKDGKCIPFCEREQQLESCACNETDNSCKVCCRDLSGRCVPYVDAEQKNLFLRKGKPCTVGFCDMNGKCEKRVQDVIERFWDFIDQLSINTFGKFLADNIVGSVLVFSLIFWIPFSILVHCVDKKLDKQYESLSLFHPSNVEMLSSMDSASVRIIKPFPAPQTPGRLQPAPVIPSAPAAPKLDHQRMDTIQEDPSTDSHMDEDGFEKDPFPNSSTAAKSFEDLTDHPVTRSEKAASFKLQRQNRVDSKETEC
DDE Tn7 confirm: DD(E)-Tn7 binding inhibition, FP confirmation. inhibition, % at 8.3 µM. FP displacement of TRITC-Tn7 peptide from DD(E); 0% set at plate's compound-well median. 5% of 460 active. shares compounds with DDE Tn7 FP inh;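 active = inhibition above the campaign cutoff, the mean of compounds within control limits plus 3 SD, cut at about 14% in these data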;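 note: 100% = median FP of high control wells holding Aha-Tn7 inhibitor peptide; displacers lower polarization since freed probe rises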
DDE Tn7 FP ctr: counter-screen hit for Tn7 peptide-fibrin DD(E) binding disruption; shares compounds with DDE Tn7 FP inh; TRITC-Tn7 probe displacement, fluorescence polarization; inhibition, % at 8.3 µM; 3% of 460 active; AID 720633;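 active = inhibition above the cutoff, the mean of compounds lying between the control bounds plus 3 SD of those compounds, cut at about 17% in these data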;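 note: 0% = median of compound sample wells and 100% = excess unlabeled Aha-Tn7 peptide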
Tn6 DDE ctr: DD(E)-Tn6 binding inhibition, counter-screen | 2% of 680 active | shares compounds with DDE Tn6 FP inh | inhibition, % at 8.3 µM | Fibrin DD(E), TRITC-Tn6 fluorescence polarization displacement; 0% = median of compound wells, not DMSO | AID 720621;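 active = inhibition above the mean of test compounds lying between the control limits plus 3 SD of those, cut at about 14% in these data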;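 note: 0% = median of compound wells and 100% = wells with Aha-Tn7 blocking peptide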
DDE Tn6 confirm: DD(E)-Tn6 binding inhibition, FP confirmation. AID 720631. FP displacement of TRITC-Tn6 peptide from DD(E); 0% = per-plate median of test wells. shares compounds with DDE Tn6 FP inh. inhibition, % at 8.3 µM. 10% of 680 active;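 active = inhibition above the mean of compounds lying within the control limits plus 3 SD, cut at about 16% in these data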;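 note: 100% = high control wells holding a competing inhibitor peptide at 10 µM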
An asterisk follows results filed as active; i = inactive; · = not tested or not shown.

SMILES	DDE Tn6 FP inh	PLCb3 inh	DDE Tn7 FP inh	ADAM10 inh	PLCg1 inh	ADAM17 inh	DDE Tn7 confirm	DDE Tn7 FP ctr	others
COc1ccc([C@@H]2C[C@@H](c3ccccc3)Oc3c(C)ccc(C(C)C)c32)cc1	-4	-1	14*	4	2	-2	10	7
CCCC1CCC2(CCCN2CCOC(=O)Nc2cccc(Cl)c2)CC1 (centres undefined)	-5	2	-2	2	2	0	·	·
COc1ccc(C(=O)C2(C(=O)Nc3cc(C)cc(C)c3)CC(c3ccccc3C(F)(F)F)=NO2)cc1 (centres undefined)	3	-4	11	-24	0	3	·	·
CCCCNC(=S)N(C)/N=C/c1ccccc1C(=O)O	0	-3	14*	3	3	-2	-9	-7
C#CCN1C(=O)[C@@](O)(c2cccn2C)c2cc(F)ccc21	-2	0	-8	-2	7	3	·	·
O=C(c1ccc(CS(=O)Cc2ccc(Cl)cc2)o1)N1CCN(c2cccc(Cl)c2)CC1 (centres undefined)	-3	-9	6	7	-4	1	·	·
CC(C)C[C@H](NC(C)(C)C(=O)NC1CCCCC1)C(=O)NCCc1c[nH]c2ccccc12	1	-2	6	-1	2	-6	·	·
CCCC(=O)Nc1nc2ccc(OC)cc2s1	0	1	1	3	6	1	·	·
Cc1ccc2c(c1)C(c1ccccc1)N(C(=O)c1ccccc1[N+](=O)[O-])CC(=O)N2 (centres undefined)	-8	-1	2	3	3	1	·	·
Cn1c(/C(C#N)=C/Nc2ccccn2)nc2ccccc21	2	i	-2	-112	-352	-39	·	·
O=C(C1CCCN(S(=O)(=O)c2ccc(Br)s2)C1)N1CCN(Cc2ccccc2)CC1 (centres undefined)	-2	-2	-2	-2	-1	1	·	·
COc1ccc(CNC(=O)C[C@H]2C[C@H](C(=O)N3CCOCC3)[C@@]3(C)c4[nH]c5cc(-c6ccco6)ccc5c4CCN3C2=O)cc1OC	115*	-431	46*	-250	-334	-78	2	1	Tn6 DDE ctr=2;DDE Tn6 confirm=1
Cc1ccc(/C=N\NC(=O)CN2CCN(S(=O)(=O)c3ccc(Br)cc3)CC2)s1	10	-4	9	-2	-3	0	·	·
COCCCNc1nc2c(c(=O)[nH]c(=O)n2C)n1CC(O)COc1ccccc1C (centres undefined)	17*	0	5	-4	1	-2	·	·	Tn6 DDE ctr=-1;DDE Tn6 confirm=0
CCOc1ccc(/C=C2\CCC(C3CCCC3)C2=O)cc1OC (centres undefined)	-3	-5	-5	-4	0	-2	·	·
COc1ccc(C=NNC(=O)c2cc(-c3ccc(C)c(C)c3)n[nH]2)cc1OCc1ccccc1	16*	-35	-6	-7	-17	-6	·	·	Tn6 DDE ctr=2;DDE Tn6 confirm=2
CC(C)(C)c1cc(C(=O)N/N=C/c2ccc(F)cc2)n(-c2ccccc2)n1	3	0	14*	-11	5	-3	3	-1
Cc1ccc(C(=O)n2cnc3ccccc32)cc1C	16*	-1	0	-4	-3	4	·	·	Tn6 DDE ctr=4;DDE Tn6 confirm=3
COc1ccc(/C=N/N2CCN(c3ccc(Cl)cc3)CC2)cc1O	2	0	15*	3	3	1	2	-1
CSCCCNC(=O)c1oc(=O)c2ccccc2c1-c1ccc(C)cc1	7	0	15*	-8	0	-3	-2	-3
CCc1nc2ccc(C(=O)N3CCCC(C(N)=O)C3)cn2c1N(CCC(C)C)CCN(C)C (centres undefined)	1	-1	-4	-10	4	2	·	·
CCN(CC)C(=O)CC[C@H]1CC[C@]2(CCCN(Cc3ccccc3)C2)O1	2	1	-1	2	-1	0	·	·
COc1ccc(/C=C/c2cc(C(=O)O)c3ccccc3n2)cc1	9	i	38*	-104	i	-31	2	2
CC(C)C(=O)N[C@@H]1c2ccccc2CC[C@@H]1OCc1ccccc1	5	-2	14*	-22	-1	-4	0	-4
N#Cc1ccc(NC(=O)CSc2n[nH]c(=O)n2C2CC2)cc1	16*	-1	3	-7	-2	3	·	·	Tn6 DDE ctr=3;DDE Tn6 confirm=4
SMILES	DDE Tn6 FP inh	PLCb3 inh	DDE Tn7 FP inh	ADAM10 inh	PLCg1 inh	ADAM17 inh	DDE Tn7 confirm	DDE Tn7 FP ctr	others
COc1ccc([C@H]2CC(=O)C=C(c3ccc(Cl)c(F)c3)C2)cc1	-7	-3	14*	4	-3	0	7	5
Nc1cnccc1C(=O)O	46*	-63	14*	-44	-52	-17	-2	-3	Tn6 DDE ctr=-2;DDE Tn6 confirm=-3
COC(=O)C1=C[C@@H]([C@@H](C)[C@H](OC)c2ccccc2Br)[C@@H]2OCCC[C@H]12	-4	0	9	-2	-1	-1	·	·
O=C1C=C(N2CCOCC2)c2cccc3cccc1c23	31*	-81	25*	-24	-65	-12	7	8	Tn6 DDE ctr=7;DDE Tn6 confirm=8
COc1ccc(C2C(C(=O)Nc3ccc(Cl)c(Cl)c3)CCC(=O)N2c2ccc(OC)cc2)cc1 (centres undefined)	5	0	-5	-5	0	-4	·	·
CCOC(=O)[C@@]12CCC3=C1N(CCC3)C(=O)[C@H](CC(=O)NCCCOC)C2	-11	0	4	-13	5	-9	·	·
CCN1C=C(Cc2ccc(F)cc2)C2=C(C1)C(c1ccc(F)cc1)C(C#N)=C(N)O2 (centres undefined)	18*	-30	8	-11	-28	-2	·	·	Tn6 DDE ctr=9;DDE Tn6 confirm=9
CC(=O)Nc1sc2c(c1-c1nc3ccccc3s1)CCCN(C(C)C)C2	-5	i	5	-140	i	-38	·	·
CC(=O)Nc1sc2c(c1-c1nc3ccccc3s1)CCOC2	16*	i	-1	-137	i	-37	·	·	Tn6 DDE ctr=11;DDE Tn6 confirm=7
C=CCn1c(-c2csc(-c3ccccc3)n2)n[nH]c1=S	-3	-1	-5	1	8	4	·	·
Cc1ccc(-c2nc(C3CCCN(S(=O)(=O)c4ccc(Cl)s4)C3)no2)cc1 (centres undefined)	-1	-1	9	-3	-2	-3	·	·
